According to article PMC6815263 (European journal of medicinal chemistry, 2019):

What was measured:
human TRPV1 = human TRPV1 (Homo sapiens, UniProt Q8NER1); assay: 45Ca2+ uptake assay, antagonism of capsaicin; assay type: cell-based
mu-opioid receptor (MOR) = mu-opioid receptor (MOR) (Homo sapiens, UniProt P35372); assay: MOR binding competition assay with [3H]DAMGO; conditions: MOR binding Ki relative to morphine
ICR mice = assay: Formalin test; assay type: in vivo, mouse; conditions: 40 mg/kg i.p., formalin assay phase 2
In short: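 Male ICR mice (20-25 g, groups of 6-8) were housed at 22 ± 2 °C and 50 ± 5% humidity and acclimated to the chamber for at least 5 min. Test compound was given i.p. 30 min before 20 μL of 2% formalin in 0.9% saline was injected into the dorsal right hindpaw. Licking/biting time (s) was summed per 5-min block over 30 min: early phase 0-5 min, late phase 20-30 min.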

human TRPV1, sequence (Q8NER1 whole entry): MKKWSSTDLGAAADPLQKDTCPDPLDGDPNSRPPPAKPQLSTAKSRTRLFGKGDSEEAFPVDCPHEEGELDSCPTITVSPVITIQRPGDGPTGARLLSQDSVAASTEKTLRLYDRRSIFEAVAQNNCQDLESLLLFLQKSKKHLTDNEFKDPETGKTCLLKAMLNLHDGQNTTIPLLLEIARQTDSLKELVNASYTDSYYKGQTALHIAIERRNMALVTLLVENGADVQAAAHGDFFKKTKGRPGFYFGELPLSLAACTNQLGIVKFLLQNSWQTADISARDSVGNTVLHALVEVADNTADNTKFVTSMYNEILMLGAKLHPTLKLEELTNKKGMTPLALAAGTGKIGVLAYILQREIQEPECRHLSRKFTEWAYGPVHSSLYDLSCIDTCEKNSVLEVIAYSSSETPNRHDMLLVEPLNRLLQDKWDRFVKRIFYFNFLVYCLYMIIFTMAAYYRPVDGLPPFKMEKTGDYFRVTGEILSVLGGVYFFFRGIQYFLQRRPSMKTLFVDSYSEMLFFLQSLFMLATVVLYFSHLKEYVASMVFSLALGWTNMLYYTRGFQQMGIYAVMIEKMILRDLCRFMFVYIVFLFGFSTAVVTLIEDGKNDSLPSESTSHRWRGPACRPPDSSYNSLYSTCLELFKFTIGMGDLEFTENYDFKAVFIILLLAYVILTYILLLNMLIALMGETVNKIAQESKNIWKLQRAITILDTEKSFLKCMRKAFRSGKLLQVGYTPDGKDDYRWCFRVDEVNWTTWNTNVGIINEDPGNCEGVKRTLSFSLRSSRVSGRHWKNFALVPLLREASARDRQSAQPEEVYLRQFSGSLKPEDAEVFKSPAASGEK
mu-opioid receptor (MOR), sequence (P35372 whole entry, species assumed): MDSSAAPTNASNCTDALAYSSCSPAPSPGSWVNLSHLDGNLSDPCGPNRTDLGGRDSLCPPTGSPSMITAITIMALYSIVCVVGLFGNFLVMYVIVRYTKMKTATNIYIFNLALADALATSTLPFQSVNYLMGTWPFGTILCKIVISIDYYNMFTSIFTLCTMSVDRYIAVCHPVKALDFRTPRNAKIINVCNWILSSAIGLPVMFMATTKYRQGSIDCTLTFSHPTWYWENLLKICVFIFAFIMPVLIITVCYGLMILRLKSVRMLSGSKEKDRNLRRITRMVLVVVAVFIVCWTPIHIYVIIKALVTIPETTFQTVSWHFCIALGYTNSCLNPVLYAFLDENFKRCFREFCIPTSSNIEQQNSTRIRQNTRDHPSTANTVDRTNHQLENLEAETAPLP

Q: Which Ki (human TRPV1) does the source give for CC1CCN(c2nc(C(F)(F)F)ccc2CNC(=O)[C@@H](C)c2ccc(NS(C)(=O)=O)c(F)c2)CC1 [compound 1, reference compound] here?
A: 0.00222 µM

Q: With CC(C(=O)NCc1ccc(C(F)(F)F)cc1N1CCC(Cc2ccccc2)(N(C)C)CC1)c1ccc(NS(C)(=O)=O)c(F)c1 (centres unmarked) [compound 11, N-(2-(4-Benzyl-4-(dimethylamino)piperidin-1-yl)-4-(trifluoromethyl)benzyl)-2-(3-fluoro-4-(methylsulfonamido)phenyl)propanamide] as the molecule, how does the Ki (human TRPV1) read?
A: 0.0082 µM

Q: Which Ki (human TRPV1) does the source give for CN(C)C1(Cc2ccccc2)CCN(c2cc(C(F)(F)F)ccc2CNC(=O)Nc2ccc(CNS(C)(=O)=O)c(F)c2)CC1 [compound 15, N-(4-(3-(2-(4-Benzyl-4-(dimethylamino)piperidin-1-yl)-4-(trifluoromethyl)benzyl)-ureido)-2-fluorobenzyl)methanesulfonamide] here?
A: 0.025 µM

Q: With CN(C)C1(Cc2ccccc2)CCN(c2cc(C(F)(F)F)ccc2CNC(=O)NCc2ccc(NS(C)(=O)=O)c(F)c2)CC1 [compound 17, N-(4-((3-(2-(4-Benzyl-4-(dimethylamino)piperidin-1-yl)-4-(trifluoromethyl)benzyl)-ureido)-methyl)-2-fluorophenyl)methanesulfonamide] as the molecule, how does the Ki (human TRPV1) read?
A: 0.0859 µM

Q: How did the Ki (human TRPV1) turn out when CN(C)C1(Cc2ccccc2)CCN(c2cc(C(F)(F)F)ccc2CNC(=O)Nc2ccc(CO)c(F)c2)CC1 [compound 23, 1-(2-(4-Benzyl-4-(dimethylamino)piperidin-1-yl)-4-(trifluoromethyl)benzyl)-3-(3-fluoro-4-(hydroxymethyl)phenyl)urea] was run?
A: 0.081 µM

Q: For CN(C)C1(Cc2ccccc2)CCN(c2cc(C(F)(F)F)ccc2CNC(=O)Nc2ccc3c(c2)OCC3)CC1 [compound 33, 1-(2-(4-Benzyl-4-(dimethylamino)piperidin-1-yl)-4-(trifluoromethyl)benzyl)-3-(2,3-dihydrobenzofuran-6-yl)urea], which Ki (human TRPV1) is on record?
A: 0.0313 µM

Q: CN(C)C1(Cc2ccccc2)CCN(c2cc(C(F)(F)F)ccc2CNC(=O)Nc2cccc3[nH]c(=O)ccc23)CC1 [compound 35, 1-(2-(4-Benzyl-4-(dimethylamino)piperidin-1-yl)-4-(trifluoromethyl)benzyl)-3-(2-oxo-1,2-dihydroquinolin-5-yl)urea] was tested. Which Ki (human TRPV1) did it give?
A: 0.0306 µM

Q: How did the Ki (human TRPV1) turn out when CN(C)C1(Cc2ccccc2)CCN(c2cc(C(F)(F)F)ccc2CNC(=O)Nc2ccc3cccnc3c2)CC1 [compound 44, 1-(2-(4-Benzyl-4-(dimethylamino)piperidin-1-yl)-4-(trifluoromethyl)benzyl)-3-(quinolin-7-yl)urea] was run?
A: 0.042 µM

Q: Which Ki (human TRPV1) does the source give for CN(C)C1(Cc2ccccc2)CCN(c2cc(C(F)(F)F)ccc2CNC(=O)Nc2ccc3ccncc3c2)CC1 [compound 45, 1-(2-(4-Benzyl-4-(dimethylamino)piperidin-1-yl)-4-(trifluoromethyl)benzyl)-3-(isoquinolin-7-yl)urea] here?
A: 0.0561 µM

Q: CN(C)C1(Cc2ccccc2)CCN(c2cc(C(F)(F)F)ccc2CNC(=O)Nc2ccc3cnccc3c2)CC1 [compound 46, 1-(2-(4-Benzyl-4-(dimethylamino)piperidin-1-yl)-4-(trifluoromethyl)benzyl)-3-(isoquinolin-6-yl)urea] was tested. Which Ki (human TRPV1) did it give?
A: 0.156 µM

Q: Which Ki (human TRPV1) does the source give for CN(C)C1(Cc2ccccc2)CCN(c2cc(C(F)(F)F)ccc2CNC(=O)Nc2cccc3ccncc23)CC1 [compound 47, 1-(2-(4-Benzyl-4-(dimethylamino)piperidin-1-yl)-4-(trifluoromethyl)benzyl)-3-(isoquinolin-8-yl)urea] here?
A: 0.0187 µM

Q: With CN(C)C1(Cc2ccccc2)CCN(c2cc(C(F)(F)F)ccc2CNC(=O)Nc2cccc3cnccc23)CC1 [compound 48, 1-(2-(4-Benzyl-4-(dimethylamino)piperidin-1-yl)-4-(trifluoromethyl)benzyl)-3-(isoquinolin-5-yl)urea] as the molecule, how does the Ki (human TRPV1) read?
A: 0.0088 µM

Q: Which results are given for CN(C)C1(Cc2ccccc2)CCN(c2cc(C(F)(F)F)ccc2CNC(=O)Nc2cccc3ncccc23)CC1 [compound 49, 1-(2-(4-Benzyl-4-(dimethylamino)piperidin-1-yl)-4-(trifluoromethyl)benzyl)-3-(quinolin-5-yl)urea]?
A: fold less potent than morphine (MOR Ki) (mu-opioid receptor (MOR)): 5 fold; inhibition of pain behavior in phase 2 (ICR mice): completely
